Source: ChEMBL document CHEMBL1144782, “Isoindolo[2,1-a]quinoxaline derivatives, novel potent antitumor agents with dual inhibition of tubulin polymerization and topoisomerase I” (2008)
The source made the active and inactive calls. The rule behind the calls is not given here.

How the values were obtained:
NCI-H460 = test: Cell viability against human NCI-H460 cells at 10 uM; format: functional
MCF7 = test: Cell viability against human MCF7 cells at 10 uM; format: functional
SF-268 = test: Cell viability against human SF268 cells at 10 uM; format: functional
Jurkat = test: Cell cycle arrest in human Jurkat cells at mitosis at 0.5 uM after 24 hrs; format: functional
Outline: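 Exponentially growing Jurkat cells were exposed for 24 h, then pelleted at 400g for 5 min. Hypotonic KCl (75 mM, 4 °C) was applied for 20 min, followed by methanol–acetic acid (3:1) fixation and Giemsa staining. 400 cells per treatment were scored microscopically; mitotic index is the fraction with mitotic figures. Three independent experiments, mean ± SEM.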

Tubulin (Sus scrofa) = Tubulin (Sus scrofa) (UniProt P02554+P02550); test: Inhibition of pig brain tubulin polymerization at 3 uM
Tubulin (Sus scrofa), sequence (P02550 whole entry, looked up): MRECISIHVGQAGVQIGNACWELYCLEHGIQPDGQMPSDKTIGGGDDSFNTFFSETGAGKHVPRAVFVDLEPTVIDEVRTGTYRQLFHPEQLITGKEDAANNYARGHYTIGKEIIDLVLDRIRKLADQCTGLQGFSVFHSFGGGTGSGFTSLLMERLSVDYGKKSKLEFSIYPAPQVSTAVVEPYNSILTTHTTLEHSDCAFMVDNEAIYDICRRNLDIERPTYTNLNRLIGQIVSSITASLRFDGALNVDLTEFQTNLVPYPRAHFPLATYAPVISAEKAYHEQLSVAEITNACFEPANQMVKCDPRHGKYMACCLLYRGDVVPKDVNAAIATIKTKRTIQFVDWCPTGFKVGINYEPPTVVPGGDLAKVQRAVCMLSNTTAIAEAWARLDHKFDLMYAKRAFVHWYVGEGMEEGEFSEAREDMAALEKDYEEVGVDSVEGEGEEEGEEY
Tubulin (Sus scrofa), sequence (P02554 whole entry, looked up): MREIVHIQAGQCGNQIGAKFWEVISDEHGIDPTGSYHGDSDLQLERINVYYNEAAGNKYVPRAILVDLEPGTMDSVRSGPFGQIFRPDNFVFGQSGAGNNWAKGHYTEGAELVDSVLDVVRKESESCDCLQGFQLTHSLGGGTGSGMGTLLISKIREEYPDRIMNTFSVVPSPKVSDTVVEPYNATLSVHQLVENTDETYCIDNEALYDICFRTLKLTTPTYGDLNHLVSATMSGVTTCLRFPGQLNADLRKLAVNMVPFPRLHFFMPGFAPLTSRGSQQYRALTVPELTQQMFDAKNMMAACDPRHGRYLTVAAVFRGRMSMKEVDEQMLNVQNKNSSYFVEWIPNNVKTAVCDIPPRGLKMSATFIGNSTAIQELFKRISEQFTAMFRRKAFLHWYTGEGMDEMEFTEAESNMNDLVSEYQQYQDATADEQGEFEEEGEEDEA

A549 = test: Disruption of tubulin network in human A549 cells assessed as disaggregation of microtubules at 1 uM […]; format: functional, cell-based

Structure (SMILES)	Activity (NCI-H460)	Activity (MCF7)	Activity (SF-268)	further results
N#Cc1c2ccccc2c2cnc3ccccc3n12	91%	107%	94%	–
N#Cc1c2ccccc2c2cnc3cc(Cl)c(Cl)cc3n12	104%	108%	104%	–
Cc1cc2ncc3c4ccccc4c(C#N)n3c2cc1C	78%	97%	83%	–
COc1cc2c(c(OC)c1OC)-c1ccc(OC)c(=O)cc1[C@@H](NC(C)=O)CC2 [COLCHICINE]	–	–	–	Activity (Jurkat): 50%
CC(=O)O[C@H]1C(=O)[C@@]2(C)[C@H]([C@H](OC(=O)c3ccccc3)[C@]3(O)C[C@H](OC(=O)[C@H](O)[C@@H](NC(=O)c4ccccc4)c4ccccc4)C(C)=C1C3(C)C)[C@]1(OC(C)=O)CO[C@@H]1C[C@@H]2O	–	–	–	Activity (Tubulin (Sus scrofa)): Active
CC[C@]1(O)C[C@@H]2CN(CCc3c([nH]c4ccccc34)[C@@](C(=O)OC)(c3cc4c(cc3OC)N(C)[C@H]3[C@@](O)(C(=O)OC)[C@H](OC(C)=O)[C@]5(CC)C=CCN6CC[C@]43[C@@H]65)C2)C1	–	–	–	Activity (A549): Active
